Assay results gathered from unrelated publications.
Compare with care: the assays were run in different laboratories.
HTR2B: 5-hydroxytryptamine receptor 2B (HTR2B, Homo sapiens, UniProt P41595)
HTR2C: 5-hydroxytryptamine receptor 2C (HTR2C, Homo sapiens, UniProt P28335)

| Compound | target | test | conditions | quantity | result |
| --- | --- | --- | --- | --- | --- |
| COc1cc(C(F)(F)F)c(OC)cc1C1CCCNC1 (stereo not shown) | HTR2B | G protein activation, agonist, BRET | – | Emax | 84% |
| COc1cc2c3c(c1OC)-c1c(OC)ccc(O)c1CC3N(C)CC2 (stereo not shown) | HTR2B | ligand displacement, radioligand | 10 µM | inhibition | 86% |
| c1cncc([C@@H]2CCCN2)c1 | HTR2B | ligand displacement | 50 µM | inhibition | -2.22% |
| Nc1ncnc2c1ncn2[C@@H]1O[C@H](C[C@@H](N)CC[C@H](N)C(=O)O)[C@@H](O)[C@H]1O | mRNA cap guanine-N(7) methyltransferase (RNMT, Homo sapiens, UniProt O43148) | enzyme activity, inhibitor | 12.21 nM | inhibition | 13.7% |
| CC(C)CC(=O)OC[C@H]1O[C@@](C#N)(c2ccc3c(N)ncnn23)[C@H](O)[C@@H]1O | HTR2B | cell-free assay | 20 µM | inhibition | 10% |
| COc1cc2cc3c4c(cc(OC)c(OC)c4c2cc1OC)CCN3C | HTR2C | ligand displacement, radioligand | 10 µM | inhibition | -1% |
| [2H]c1c([2H])c([C@]2([2H])CCCN2C(=O)C(C)(C)Oc2ccc3cn[nH]c3c2)c([2H])c([2H])c1C([2H])([2H])[2H] | Serine/threonine-protein kinase DCLK3 (DCLK3, Homo sapiens, UniProt Q9C098) | binding, competition with immobilised ligand | 1 µM | remaining binding | 86% |
| COc1cc2c(cc1OC)-c1c(OC)c(OC)cc3c1[C@H](C2)N(C)CC3 | HTR2B | ligand displacement, radioligand | 10 µM | inhibition | 92% |
| CC[C@H](C)[C@H](NC(=O)[C@H](CO)NC(=O)[C@H](Cc1ccc(O)cc1)NC(=O)[C@H](CC(=O)O)NC(=O)[C@H](CO)NC(=O)[C@@H](NC(=O)[C@H](Cc1ccccc1)NC(=O)[C@@H](NC(=O)CNC(=O)[C@H](CCC(=O)O)NC(=O)CCNC(=O)C1(c2ccc(Cl)cc2)CCOCC1)[C@@H](C)O)[C@@H](C)CC)C(=O)N[C@@H](C)C(=O)N[C@@H](CCSC)C(=O)N[C@@H](CC(=O)O)C(=O)N[C@@H](CCCCN)C(=O)N[C@H](C(=O)N[C@@H](Cc1c[nH]cn1)C(=O)N[C@@H](CCC(N)=O)C(=O)N[C@@H](CCC(N)=O)C(=O)N[C@@H](CC(=O)O)C(=O)N[C@@H](Cc1ccccc1)C(=O)N[C@H](C(=O)N[C@@H](CC(N)=O)C(=O)N[C@@H](Cc1c[nH]c2ccccc12)C(=O)N[C@@H](CC(C)C)C(=O)N[C@@H](CC(C)C)C(=O)N[C@@H](C)C(=O)N[C@@H](CCC(N)=O)C(=O)NCC(=O)N1CCC[C@H]1C(=O)N[C@@H](CO)C(=O)N[C@@H](CO)C(=O)NCC(=O)N[C@@H](C)C(=O)N1CCC[C@H]1C(=O)N1CCC[C@H]1C(=O)N1CCC[C@H]1C(=O)N[C@@H](CO)C(=O)N[C@@H](CCCCN)C(N)=O)C(C)C)[C@@H](C)CC | Glucagon receptor (Mus musculus, UniProt Q61606) | cAMP, agonist | – | Emax | < 20% |
| CN1CCC[C@H]1c1cccnc1 | HTR2C | ligand displacement | 50 µM | inhibition | -24.7% |
